Data as given in ChEMBL document CHEMBL4270530, “Surmounting the resistance against EGFR inhibitors through the development of thieno[2,3-d]pyrimidine-based dual EGFR/HER2 inhibitors” (Eur J Med Chem, 2018).
The source made the active and inactive calls. No cut-off for these calls is given here.

What was measured:
[1] = tested on: A-431; experiment: Cytotoxicity against human A431 cells over expressing EGFR assessed as reduction in cell viability after 72 hrs by sulforhodamine B assay; assay type: functional, cell-based; conditions: A-431, 72 h
Outline: (§1)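 Cells seeded and grown 24 h, then exposed to 0.1% DMSO vehicle or 0.3125-20 μM compound for 72 h. Fixed with ice-cold 50% TCA (1 h, 4 °C), stained with 0.4% SRB 30 min at room temperature, dye solubilized in 10 mM tris base pH 10.5, OD read at 560 nm. Survival fraction = OD treated/OD vehicle; IC50 from triplicates of at least two independent experiments, mean ± SD.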

[2] = tested on: MDA-MB-361; experiment: Cytotoxicity against human MDA-MB-361 cells over expressing HER2 assessed as reduction in cell viability after 72 hrs by sulforhodamine B assay; assay type: functional, cell-based; conditions: MDA-MB-361, 72 h; outline: as §1
[3] = target: T1, Receptor tyrosine-protein kinase erbB-2 (Homo sapiens, UniProt P04626); experiment: Inhibition of recombinant human N-terminal GST-tagged HER2 (679 to 1255 residues) expressed in baculovirus infected Sf9 cells using Poly-(Glu, Tyr) as substrate measured after 45 minutes by Kinase-Glo luminescent assay
[4] = tested on: SK-BR-3; experiment: Cytotoxicity against human SKBR3 cells over expressing HER2 assessed as reduction in cell viability after 72 hrs by sulforhodamine B assay; assay type: functional, cell-based; conditions: SK-BR-3, 72 h; outline: as §1
[5] = tested on: NCI-H1975; experiment: Cytotoxicity against human NCI-H1975 cells harboring EGFR T790M mutant assessed as reduction in cell viability after 72 hrs by sulforhodamine B assay; assay type: functional, cell-based; conditions: NCI-H1975, 72 h; outline: as §1
[6] = target: T2, Epidermal growth factor receptor (Homo sapiens, UniProt P00533); experiment: Inhibition of recombinant human C-terminal His-tagged/N-terminal GST-tagged EGFR (668 to 1210 residues) expressed in baculovirus infected Sf9 cells using Poly-(Glu, Tyr) as substrate measured after 45 minutes by Kinase-Glo luminescent assay
[7] = target: T1, Receptor tyrosine-protein kinase erbB-2; experiment: Inhibition of HER2 signalling in HER2 over-expressing human SKBR3 cells assessed as reduction in AKT phosphorylation at S473 residue at 2.5 to 10 uM after 72 hrs by Western blot analysis
Outline: (§2)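 SKBr3 cells (DMEM, 10% FBS) treated 72 h at indicated concentrations. HEPES-buffer lysates on 12% SDS-PAGE, nitrocellulose transfer, 5% milk/TBST block, immunoblotted for AKT/mTOR/S6 with HRP secondary and chemiluminescence; β-actin loading control.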

[8] = target: T1, Receptor tyrosine-protein kinase erbB-2; experiment: Inhibition of HER2 signalling in HER2 over-expressing human SKBR3 cells assessed as reduction in mTOR phosphorylation at S2448 residue at 2.5 to 10 uM after 72 hrs by Western blot analysis; outline: as §2
[9] = target: T1, Receptor tyrosine-protein kinase erbB-2; experiment: Inhibition of HER2 signalling in HER2 over-expressing human SKBR3 cells assessed as reduction in S6 phosphorylation at S235/236 residue at 2.5 to 10 uM after 72 hrs by Western blot analysis; outline: as §2
[10] = tested on: MDA-MB-361; experiment: Induction of apoptosis in human MDA-MB-361 cells after 24 hrs by Annexin-V-FITC/propidium iodide staining based flow cytometry; assay type: functional, cell-based
[11] = target: T2, Epidermal growth factor receptor; experiment: Inhibition of EGF-induced EGFR phosphorylation at Y1068 residues in EGFR over-expressing human A431 cells pretreated for 3 hrs followed by EGF-stimulation and measured after 10 mins by Western blot analysis
Outline: (§3)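 Overnight serum-starved A431 cells given indicated concentrations for 3 h, then 50 ng/ml EGF for 10 min. HEPES-buffer lysates resolved on 12% SDS-PAGE, transferred to nitrocellulose, blocked in 5% milk/TBST, probed with primary and HRP secondary antibodies, chemiluminescence read-out.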

[12] = target: T2, Epidermal growth factor receptor; experiment: Inhibition of EGF-induced EGFR signalling in EGFR over-expressing human A431 cells assessed as reduction in AKT phosphorylation at S473 residue at 2.5 to 10 uM pretreated for 3 hrs followed by EGF-stimulation and measured after 10 mins by Western blot analysis; outline: as §3
[13] = target: T2, Epidermal growth factor receptor; experiment: Inhibition of EGF-induced EGFR signalling in EGFR over-expressing human A431 cells assessed as reduction in p70S6K phosphorylation at T389 residue at 2.5 to 10 uM pretreated for 3 hrs followed by EGF-stimulation and measured after 10 mins by Western blot analysis; outline: as §3
[14] = target: T2, Epidermal growth factor receptor; experiment: Inhibition of EGF-induced EGFR signalling in EGFR over-expressing human A431 cells assessed as reduction in ribosomal S6 phosphorylation at S235/236 residue at 2.5 to 10 uM pretreated for 3 hrs followed by EGF-stimulation and measured after 10 mins by Western blot analysis; outline: as §3
[15] = tested on: NCI-H1975; experiment: Induction of apoptosis in human NCI-H1975 cells harboring EGFR T790M mutant assessed as increase in apoptotic cells at 2.5 to 10 uM after 72 hrs by Annexin-V-FITC/propidium iodide staining based flow cytometry; assay type: functional, cell-based
[16] = tested on: NCI-H1975; experiment: Induction of apoptosis in human NCI-H1975 cells harboring EGFR T790M mutant assessed as increase in necrotic cells at 2.5 to 10 uM after 72 hrs by Annexin-V-FITC/propidium iodide staining based flow cytometry; assay type: functional, cell-based
Outline: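 NCI-H1975 cells grown in RPMI-1640 with 2 mM L-glutamine and 10% FBS, exposed 72 h to indicated concentrations. Harvested, ethanol-fixed on ice, PI-stained overnight at 4 °C. Flow cytometry on 20 000 cells/sample gave percent live, early apoptotic and late apoptotic/necrotic cells.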

[17] = tested on: Epidermal growth factor receptor (Homo sapiens), P00533 [T790M]; experiment: Inhibition of EGFR T790M mutant in human NCI-H1975 cells assessed as reduction in AKT phosphorylation at S473 residue after 72 hrs by Western blot analysis; assay type: cell-based
Outline: (§4)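 Unstimulated NCI-H1975 cells exposed to indicated concentrations for 72 h. Lysates in HEPES buffer run on 12% SDS-PAGE, blotted to nitrocellulose and probed for AKT/S6K/S6 signalling with chemiluminescent detection; β-actin loading control.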

[18] = tested on: Epidermal growth factor receptor (Homo sapiens), P00533 [T790M]; experiment: Inhibition of EGFR T790M mutant in human NCI-H1975 cells assessed as reduction in p70S6K phosphorylation at T389 residue after 72 hrs by Western blot analysis; assay type: cell-based; outline: as §4
[19] = tested on: Epidermal growth factor receptor (Homo sapiens), P00533 [T790M]; experiment: Inhibition of EGFR T790M mutant in human NCI-H1975 cells assessed as reduction in ribosomal S6 phosphorylation at S235/236 residue after 72 hrs by Western blot analysis; assay type: cell-based; outline: as §4
[20] = tested on: Epidermal growth factor receptor (Homo sapiens), P00533 [T790M]; experiment: Inhibition of EGF-induced EGFR T790M mutant phosphorylation in human NCI-H1975 cells at 2.5 to 10 uM pretreated for 2.5 hrs followed by EGF-stimulation and measured after 10 mins by Western blot analysis; assay type: cell-based
Outline: (§5)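 Serum-starved overnight NCI-H1975 cells preincubated 2.5 h with compound, then stimulated with 50 ng/ml EGF for 10 min. Lysed in HEPES buffer, protein quantified, 12% SDS-PAGE, nitrocellulose transfer, milk blocking, HRP secondary, chemiluminescent detection.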

[21] = tested on: Epidermal growth factor receptor (Homo sapiens), P00533 [T790M]; experiment: Inhibition of EGF-induced EGFR T790M mutant in human NCI-H1975 cells assessed as reduction in AKT phosphorylation at S473 residue at 2.5 to 10 uM pretreated for 2.5 hrs followed by EGF-stimulation and measured after 10 mins by Western blot analysis; assay type: cell-based; outline: as §5
[22] = tested on: Epidermal growth factor receptor (Homo sapiens), P00533 [T790M]; experiment: Inhibition of EGF-induced EGFR T790M mutant in human NCI-H1975 cells assessed as reduction in p70S6K phosphorylation at T389 residue at 2.5 to 10 uM pretreated for 2.5 hrs followed by EGF-stimulation and measured after 10 mins by Western blot analysis; assay type: cell-based; outline: as §5
[23] = tested on: Epidermal growth factor receptor (Homo sapiens), P00533 [T790M]; experiment: Inhibition of EGF-induced EGFR T790M mutant in human NCI-H1975 cells assessed as reduction in ribosomal S6 phosphorylation at S235/236 residue at 2.5 to 10 uM pretreated for 2.5 hrs followed by EGF-stimulation and measured after 10 mins by Western blot analysis; assay type: cell-based; outline: as §5
[24] = target: T2, Epidermal growth factor receptor; experiment: Inhibition of EGF-induced EGFR signalling in EGFR over-expressing human A431 cells assessed as reduction in AKT phosphorylation at S473 residue at 5 to 20 uM pretreated for 3 hrs followed by EGF-stimulation and measured after 10 mins by Western blot analysis; outline: as §3
[25] = target: T2, Epidermal growth factor receptor; experiment: Inhibition of EGF-induced EGFR signalling in EGFR over-expressing human A431 cells assessed as reduction in p70S6K phosphorylation at T389 residue at 5 to 20 uM pretreated for 3 hrs followed by EGF-stimulation and measured after 10 mins by Western blot analysis; outline: as §3
[26] = target: T2, Epidermal growth factor receptor; experiment: Inhibition of EGF-induced EGFR signalling in EGFR over-expressing human A431 cells assessed as reduction in ribosomal S6 phosphorylation at S235/236 residue at 5 to 20 uM pretreated for 3 hrs followed by EGF-stimulation and measured after 10 mins by Western blot analysis; outline: as §3

Epidermal growth factor receptor (Homo sapiens), P00533 [T790M], sequence (P00533 whole entry T790M): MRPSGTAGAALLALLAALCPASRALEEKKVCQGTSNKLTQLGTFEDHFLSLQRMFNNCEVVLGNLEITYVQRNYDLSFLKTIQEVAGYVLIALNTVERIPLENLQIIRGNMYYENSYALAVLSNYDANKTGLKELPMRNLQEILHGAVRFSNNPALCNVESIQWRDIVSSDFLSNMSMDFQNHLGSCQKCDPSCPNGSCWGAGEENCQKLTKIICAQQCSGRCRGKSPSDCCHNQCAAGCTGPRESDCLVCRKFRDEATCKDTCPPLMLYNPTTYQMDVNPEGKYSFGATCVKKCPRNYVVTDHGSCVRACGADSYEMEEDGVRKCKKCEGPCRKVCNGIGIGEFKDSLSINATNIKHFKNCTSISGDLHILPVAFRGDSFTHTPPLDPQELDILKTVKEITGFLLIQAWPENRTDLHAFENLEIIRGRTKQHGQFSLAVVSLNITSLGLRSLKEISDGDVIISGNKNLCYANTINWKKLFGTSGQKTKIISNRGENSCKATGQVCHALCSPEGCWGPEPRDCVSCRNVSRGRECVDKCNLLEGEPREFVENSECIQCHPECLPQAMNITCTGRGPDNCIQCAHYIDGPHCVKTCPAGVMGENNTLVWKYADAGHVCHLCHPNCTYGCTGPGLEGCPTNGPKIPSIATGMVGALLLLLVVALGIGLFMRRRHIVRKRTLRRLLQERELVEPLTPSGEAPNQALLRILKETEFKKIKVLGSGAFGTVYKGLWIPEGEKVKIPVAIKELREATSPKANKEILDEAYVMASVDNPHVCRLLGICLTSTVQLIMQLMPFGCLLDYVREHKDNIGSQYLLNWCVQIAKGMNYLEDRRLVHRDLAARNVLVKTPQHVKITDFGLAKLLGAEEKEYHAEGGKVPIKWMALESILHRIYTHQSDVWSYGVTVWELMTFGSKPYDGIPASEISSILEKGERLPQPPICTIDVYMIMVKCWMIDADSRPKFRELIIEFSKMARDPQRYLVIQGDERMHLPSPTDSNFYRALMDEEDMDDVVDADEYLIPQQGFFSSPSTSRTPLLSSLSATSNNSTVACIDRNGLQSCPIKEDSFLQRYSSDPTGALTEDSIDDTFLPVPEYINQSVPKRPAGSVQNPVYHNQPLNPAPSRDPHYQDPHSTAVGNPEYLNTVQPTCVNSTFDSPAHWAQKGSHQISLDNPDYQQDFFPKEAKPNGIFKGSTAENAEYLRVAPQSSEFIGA
T2 sequence (P00533 whole entry, the tested form may be a part): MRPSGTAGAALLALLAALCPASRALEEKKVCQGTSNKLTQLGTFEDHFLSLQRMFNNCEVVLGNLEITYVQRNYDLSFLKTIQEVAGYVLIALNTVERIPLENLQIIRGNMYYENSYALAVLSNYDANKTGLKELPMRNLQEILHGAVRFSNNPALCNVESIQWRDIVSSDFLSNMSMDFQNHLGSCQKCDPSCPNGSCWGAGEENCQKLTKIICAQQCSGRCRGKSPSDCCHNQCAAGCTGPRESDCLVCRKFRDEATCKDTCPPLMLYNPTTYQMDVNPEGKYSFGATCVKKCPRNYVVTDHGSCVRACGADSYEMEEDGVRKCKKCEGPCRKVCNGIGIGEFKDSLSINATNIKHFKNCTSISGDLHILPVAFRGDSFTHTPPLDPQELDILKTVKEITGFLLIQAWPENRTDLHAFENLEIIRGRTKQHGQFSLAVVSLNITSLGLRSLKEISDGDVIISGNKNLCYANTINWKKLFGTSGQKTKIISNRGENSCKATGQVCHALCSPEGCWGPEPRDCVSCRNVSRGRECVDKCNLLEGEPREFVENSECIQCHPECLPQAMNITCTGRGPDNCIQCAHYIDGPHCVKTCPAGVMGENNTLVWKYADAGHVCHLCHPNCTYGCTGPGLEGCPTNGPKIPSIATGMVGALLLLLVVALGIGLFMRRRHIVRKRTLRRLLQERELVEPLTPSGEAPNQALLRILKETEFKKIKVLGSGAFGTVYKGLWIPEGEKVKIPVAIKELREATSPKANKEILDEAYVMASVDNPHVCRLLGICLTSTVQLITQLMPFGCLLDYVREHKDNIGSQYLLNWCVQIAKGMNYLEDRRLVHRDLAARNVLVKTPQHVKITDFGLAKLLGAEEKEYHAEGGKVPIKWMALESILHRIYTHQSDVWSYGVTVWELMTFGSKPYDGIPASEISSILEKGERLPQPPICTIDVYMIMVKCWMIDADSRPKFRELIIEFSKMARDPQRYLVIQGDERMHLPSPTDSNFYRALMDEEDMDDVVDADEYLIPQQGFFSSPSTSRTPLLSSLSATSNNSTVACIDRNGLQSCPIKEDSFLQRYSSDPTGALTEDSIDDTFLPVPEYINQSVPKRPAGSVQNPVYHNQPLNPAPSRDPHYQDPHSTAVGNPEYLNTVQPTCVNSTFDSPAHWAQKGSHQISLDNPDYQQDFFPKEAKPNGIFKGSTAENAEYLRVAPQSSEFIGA
T1 sequence (P04626 whole entry, the tested form may be a part): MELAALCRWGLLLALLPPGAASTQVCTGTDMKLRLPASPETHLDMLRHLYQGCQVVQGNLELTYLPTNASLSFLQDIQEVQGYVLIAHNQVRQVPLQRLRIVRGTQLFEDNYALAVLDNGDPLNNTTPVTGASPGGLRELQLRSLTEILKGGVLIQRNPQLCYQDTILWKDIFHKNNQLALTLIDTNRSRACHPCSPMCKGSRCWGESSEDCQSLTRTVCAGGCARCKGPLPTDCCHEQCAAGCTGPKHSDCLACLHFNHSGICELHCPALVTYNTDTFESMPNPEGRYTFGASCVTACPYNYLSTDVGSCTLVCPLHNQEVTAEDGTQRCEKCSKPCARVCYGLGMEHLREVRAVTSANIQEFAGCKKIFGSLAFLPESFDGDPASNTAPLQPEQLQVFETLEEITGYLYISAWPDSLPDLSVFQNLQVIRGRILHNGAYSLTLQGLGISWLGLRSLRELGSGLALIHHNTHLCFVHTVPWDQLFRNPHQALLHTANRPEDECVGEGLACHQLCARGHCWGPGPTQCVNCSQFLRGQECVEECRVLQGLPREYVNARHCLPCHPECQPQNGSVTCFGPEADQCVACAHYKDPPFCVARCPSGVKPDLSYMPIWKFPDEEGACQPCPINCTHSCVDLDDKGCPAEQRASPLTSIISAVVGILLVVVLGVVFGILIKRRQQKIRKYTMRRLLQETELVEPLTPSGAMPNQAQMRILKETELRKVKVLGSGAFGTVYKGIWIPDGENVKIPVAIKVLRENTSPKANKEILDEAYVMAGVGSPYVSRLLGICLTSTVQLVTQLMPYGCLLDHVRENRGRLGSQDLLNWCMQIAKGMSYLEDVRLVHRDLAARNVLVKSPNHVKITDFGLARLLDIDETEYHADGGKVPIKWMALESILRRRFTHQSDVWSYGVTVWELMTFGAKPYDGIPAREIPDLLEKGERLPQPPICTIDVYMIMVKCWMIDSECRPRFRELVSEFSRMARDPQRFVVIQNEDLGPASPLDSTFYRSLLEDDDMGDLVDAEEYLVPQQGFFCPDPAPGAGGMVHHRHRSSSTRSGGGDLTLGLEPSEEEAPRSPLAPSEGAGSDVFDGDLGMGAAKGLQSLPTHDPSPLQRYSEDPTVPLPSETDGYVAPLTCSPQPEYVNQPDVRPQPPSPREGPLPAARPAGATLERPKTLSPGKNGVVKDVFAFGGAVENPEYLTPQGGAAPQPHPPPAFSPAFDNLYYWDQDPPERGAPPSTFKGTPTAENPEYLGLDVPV

SMILES: Nc1ccc(-c2cc3c(NCc4ccccc4)ncnc3s2)cc1
- IC50 [1]: > 20 µM
- IC50 [2]: > 20 µM

SMILES: CS(=O)(=O)Nc1ccc(-c2cc3c(Nc4ccc(Oc5cccc(C(F)(F)F)c5)c(Cl)c4)ncnc3s2)cc1
- IC50 [1]: 5.25 µM
- IC50 [2]: 9.86 µM
- IC50 [3]: 19200 nM

SMILES: O=[N+]([O-])c1ccc(-c2cc3c(Nc4ccc(Oc5cccc(C(F)(F)F)c5)c(Cl)c4)ncnc3s2)cc1
- IC50 [1]: 1.72 µM
- IC50 [2]: 3.65 µM

SMILES: CC(=O)Nc1ccc(-c2cc3c(Nc4ccc(Oc5cccc(C(F)(F)F)c5)c(Cl)c4)ncnc3s2)cc1
- IC50 [1]: 10.5 µM
- IC50 [2]: 10.5 µM
- IC50 [4]: 4.7 µM
- IC50 [5]: 12.7 µM
- IC50 [6]: 47.7 nM
- IC50 [3]: 879 nM
- inhibition [7]: Active
- inhibition [8]: Active
- inhibition [9]: Active

SMILES: CS(=O)(=O)CCNCc1ccc(-c2ccc3ncnc(Nc4ccc(OCc5cccc(F)c5)c(Cl)c4)c3c2)o1
- IC50 [1]: 1.69 µM
- IC50 [2]: 13.7 µM
- IC50 [4]: 0.17 µM
- IC50 [5]: 11.5 µM

SMILES: O=[N+]([O-])c1ccc(-c2cc3c(Nc4ccc5c(cnn5Cc5ccccc5)c4)ncnc3s2)cc1
- IC50 [1]: > 20 µM
- IC50 [2]: > 20 µM

SMILES: O=C(O)/C=C\C(=O)Nc1ccc(-c2cc3c(Nc4ccc(Oc5cccc(C(F)(F)F)c5)c(Cl)c4)ncnc3s2)cc1
- IC50 [1]: > 20 µM
- IC50 [2]: > 20 µM

SMILES: O=C(NCCN1CCOCC1)Nc1ccc(-c2cc3c(Nc4ccc(Oc5cccc(C(F)(F)F)c5)c(Cl)c4)ncnc3s2)cc1
- IC50 [1]: 1.45 µM
- IC50 [2]: 3.5 µM
- Activity [10]: Dose-dependent effect
- IC50 [4]: 4.83 µM
- IC50 [5]: 4.2 µM
- IC50 [6]: 91.7 nM
- IC50 [3]: 1200 nM
- inhibition [11]: Dose-dependent effect
- inhibition [12]: Active
- inhibition [13]: Active
- inhibition [14]: Active
- Activity [15]: Active
- Activity [16]: Active
- inhibition [17]: Dose-dependent effect
- inhibition [18]: Dose-dependent effect
- inhibition [19]: Dose-dependent effect
- inhibition [20]: Active
- inhibition [21]: Active
- inhibition [22]: Active
- inhibition [23]: Active

SMILES: O=[N+]([O-])c1ccc(-c2cc3c(NCc4ccccc4)ncnc3s2)cc1
- IC50 [1]: 4.87 µM
- IC50 [2]: > 20 µM

SMILES: O=C(Nc1ccc(-c2cc3c(Nc4ccc(Oc5cccc(C(F)(F)F)c5)c(Cl)c4)ncnc3s2)cc1)NC1CC1
- IC50 [1]: 2.34 µM
- IC50 [2]: 3.83 µM
- IC50 [6]: 112 nM
- IC50 [3]: 37100 nM

SMILES: CCOC(=O)Nc1ccc(-c2cc3c(Nc4ccc(Oc5cccc(C(F)(F)F)c5)c(Cl)c4)ncnc3s2)cc1
- IC50 [1]: 17 µM
- IC50 [2]: > 20 µM

SMILES: Nc1ccc(-c2cc3c(Nc4ccc(Oc5cccc(C(F)(F)F)c5)c(Cl)c4)ncnc3s2)cc1
- IC50 [1]: 11.4 µM
- IC50 [2]: 5.85 µM
- IC50 [4]: 6 µM
- IC50 [5]: 13.9 µM
- IC50 [6]: 21.4 nM
- IC50 [3]: 1500 nM
- inhibition [11]: Dose-dependent effect
- inhibition [24]: Active
- inhibition [25]: Active
- inhibition [26]: Active

SMILES: CC(C)/C=C/C(=O)Nc1ccc(-c2cc3c(Nc4ccc(Oc5cccc(C(F)(F)F)c5)c(Cl)c4)ncnc3s2)cc1
- IC50 [1]: 0.23 µM
- IC50 [2]: > 20 µM
